Measured values from ChEMBL document CHEMBL3784971, “Synthesis, characterization, antimicrobial and biofilm inhibitory studies of new esterquats” (Bioorg Med Chem Lett, 2016).
Converted amounts (≈) assume the structure as drawn.

Tests used:
Staphylococcus aureus [1] = test: Antimicrobial activity against Staphylococcus aureus MTCC 96 assessed as growth inhibition after 24 hrs by agar well diffusion method; format: functional; settings: MTCC 96, 24 h
Bacillus subtilis [2] = test: Antimicrobial activity against Bacillus subtilis MTCC 121 assessed as growth inhibition after 24 hrs by agar well diffusion method; format: functional; settings: MTCC 121, 24 h
Staphylococcus aureus [3] = test: Antimicrobial activity against Staphylococcus aureus MLS16 MTCC 2940 assessed as growth inhibition after 24 hrs by agar well diffusion method; format: functional; settings: MLS16 MTCC 2940, 24 h
Micrococcus luteus [4] = test: Antimicrobial activity against Micrococcus luteus MTCC 2470 assessed as growth inhibition after 24 hrs by agar well diffusion method; format: functional; settings: MTCC 2470, 24 h
Raoultella planticola [5] = test: Antimicrobial activity against Klebsiella planticola MTCC 530 assessed as growth inhibition after 24 hrs by agar well diffusion method; format: functional; settings: MTCC 530, 24 h
Escherichia coli [6] = test: Antimicrobial activity against Escherichia coli MTCC 739 assessed as growth inhibition after 24 hrs by agar well diffusion method; format: functional; settings: MTCC 739, 24 h
Pseudomonas aeruginosa = test: Antimicrobial activity against Pseudomonas aeruginosa MTCC 2453 assessed as growth inhibition after 24 hrs by agar well diffusion method; format: functional; settings: MTCC 2453, 24 h
Candida albicans = test: Antimicrobial activity against Candida albicans MTCC 3017 assessed as growth inhibition after 24 hrs by agar well diffusion method; format: functional; settings: MTCC 3017, 24 h
Staphylococcus aureus [7] = test: Bactericidal activity against Staphylococcus aureus MTCC 96 after 24 hrs by serial dilution method; format: functional; settings: MTCC 96, 24 h
Bacillus subtilis [8] = test: Bactericidal activity against Bacillus subtilis MTCC 121 after 24 hrs by serial dilution method; format: functional; settings: MTCC 121, 24 h
Staphylococcus aureus [9] = test: Bactericidal activity against Staphylococcus aureus MLS16 MTCC 2940 after 24 hrs by serial dilution method; format: functional; settings: MLS16 MTCC 2940, 24 h
Micrococcus luteus [10] = test: Bactericidal activity against Micrococcus luteus MTCC 2470 after 24 hrs by serial dilution method; format: functional; settings: MTCC 2470, 24 h
Raoultella planticola [11] = test: Bactericidal activity against Klebsiella planticola MTCC 530 after 24 hrs by serial dilution method; format: functional; settings: MTCC 530, 24 h
Escherichia coli [12] = test: Bactericidal activity against Escherichia coli MTCC 739 after 24 hrs by serial dilution method; format: functional; settings: MTCC 739, 24 h
Staphylococcus aureus [13] = test: Antibiofilm activity against Staphylococcus aureus MTCC 96 after 24 hrs by crystal violet staining based assay; format: functional, organism-based; settings: MTCC 96, 24 h
Method in brief: (§1)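 Biofilm inhibition tested for amine esters and esterquats. IC50 values (µg/mL) are the mean of three determinations, with ciprofloxacin as reference.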

Micrococcus luteus [14] = test: Antibiofilm activity against Micrococcus luteus MTCC 2470 after 24 hrs by crystal violet staining based assay; format: functional, organism-based; settings: MTCC 2470, 24 h; method in brief: as §1

| Structure (SMILES) | MIC (Staphylococcus aureus [1]) [µg/mL] | MIC (Bacillus subtilis [2]) [µg/mL] | MIC (Staphylococcus aureus [3]) [µg/mL] | MIC (Micrococcus luteus [4]) [µg/mL] | MIC (Raoultella planticola [5]) [µg/mL] | MIC (Escherichia coli [6]) [µg/mL] | MIC (Pseudomonas aeruginosa) [µg/mL] | MIC (Candida albicans) [µg/mL] | MBC (Staphylococcus aureus [7]) [µg/mL] | MBC (Bacillus subtilis [8]) [µg/mL] | MBC (Staphylococcus aureus [9]) [µg/mL] | MBC (Micrococcus luteus [10]) [µg/mL] | MBC (Raoultella planticola [11]) [µg/mL] | MBC (Escherichia coli [12]) [µg/mL] | IC50 (Staphylococcus aureus [13]) [µg/mL] | IC50 (Micrococcus luteus [14]) [µg/mL] |
| --- | --- | --- | --- | --- | --- | --- | --- | --- | --- | --- | --- | --- | --- | --- | --- | --- |
| CCCCCCN(CCCCCCCCCCC(=O)OC)CCCCCCCCCCC(=O)OC | 31.2 (≈ 62.7 µM) | 62.5 (≈ 126 µM) | 62.5 (≈ 126 µM) | 31.2 (≈ 62.7 µM) | > 125 | > 125 | > 125 | > 125 | 62.5 (≈ 126 µM) | > 125 | > 125 | 62.5 (≈ 126 µM) | > 125 | > 125 | 20.1 (≈ 40.4 µM) | 18.6 (≈ 37.4 µM) |
| CCCCCCCCCCCCN(CCCCCCCCCCC(=O)OC)CCCCCCCCCCC(=O)OC | > 125 | > 125 | > 125 | > 125 | > 125 | > 125 | > 125 | > 125 | > 125 | > 125 | > 125 | > 125 | > 125 | > 125 | – | – |
| CCCCCCCCCCCCCCCCCC[N+](C)(C)CCCCCCCCCCC(=O)OC.[Cl-] | > 125 | > 125 | > 125 | > 125 | > 125 | > 125 | > 125 | > 125 | > 125 | > 125 | > 125 | > 125 | > 125 | > 125 | – | – |
